In ChEMBL document CHEMBL4368872, “Synthesis and anticonvulsant activity of phenoxyacetyl derivatives of amines, including aminoalkanols and amino acids” (Medchemcomm, 2018) one finds Activity, TD50 and Time data, which are given here for one compound.

Data set [1] deals with Mus musculus. Nature of the data set: Anticonvulsant activity in CF-1 mouse model of maximal electroshock-induced seizure assessed as suppression of tonic hind limb extension at 110 mg/kg, ip measured at 1 hr post dose. The class given is functional, organism-based. The method, boiled down:
(§1)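 Mice dosed i.p. and given maximal electroshock at 50 mA. Read-out is protection, reported as number protected / number tested at 0.25, 0.5, 1 and 4 h after dosing.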

In data set [2] the test system is Mus musculus. Nature of the data set: Anticonvulsant activity in CF-1 mouse model of maximal electroshock-induced seizure assessed as suppression of tonic hind limb extension at 110 mg/kg, ip measured at 4 hrs post dose. The class given is functional, organism-based. The method, boiled down: as §1
Data set [3] can be described thus: Neurotoxicity in CF-1 mouse at 220 mg/kg, ip measured after 1 hr by rotarod test. Conditions: in vivo. The class given is toxicity, organism-based. Summed up: (§2)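 Mice dosed i.p. were placed on a 1 in. knurled rod turning at 6 rpm. Toxicity was scored as failure to keep balance for at least 1 min, i.e. falling off three or more times. Results are reported as animals showing toxicity / animals tested at each time point.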

The nature of data set [4]: Neurotoxicity in ip dosed CF-1 mouse by rotarod test. Type of data set: toxicity, organism-based. Conditions: in vivo. The method, boiled down:
as §2
For orientation: The rotarod test checks motor coordination on a turning rod.

Data set [5] is described as follows: Neurotoxicity in Sprague-Dawley rat at 300 mg/kg, ip measured after 0.5 hrs by rotarod test. The class given is toxicity, organism-based. Conditions: in vivo. The method, boiled down: (§3)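 Rat neurotoxicity after i.p. or p.o. dosing was scored as animals impaired / animals tested at each time point. For p.o. dosing, TD50 was obtained by probit analysis.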
Data set [6] concerns Rattus norvegicus. Nature of the data set: Anticonvulsant activity in hippocampal kindling Sprague-Dawley rat model assessed as after discharge time at 50 mg/kg, ip administered as single dose measured immediately. The class given is functional. Summed up:
(§4)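 Rats implanted with a hippocampal electrode and kindled with suprathreshold trains (200 µA, 10 s, 50 Hz) every 30 min for 6 h on alternate days until fully kindled. One week later they received a single i.p. dose. Seizure score (Racine scale) and afterdischarge duration were recorded at 0–135 min and compared with the control stimulus given 15 min before dosing; each animal served as its own control. Values are mean ± SEM.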

For data set [7], the system named is Rattus norvegicus. Nature of the data set: Anticonvulsant activity in hippocampal kindling Sprague-Dawley rat model assessed as after discharge time at 50 mg/kg, ip administered as single dose measured after 45 mins. The class given is functional. Summed up: as §4
The subject of data set [8] is Rattus norvegicus. Put plainly: Anticonvulsant activity in hippocampal kindling Sprague-Dawley rat model assessed as after discharge time at 50 mg/kg, ip administered as single dose measured after 105 mins. Type of data set: functional. The method, boiled down:
as §4

Data set [9] concerns Rattus norvegicus. Put plainly: Anticonvulsant activity in hippocampal kindling Sprague-Dawley rat model assessed as after discharge time at 50 mg/kg, ip administered as single dose measured after 135 mins. Type of data set: functional. Summed up:
as §4

The subject of data set [10] is Rattus norvegicus. Nature of the data set: Anticonvulsant activity in hippocampal kindling Sprague-Dawley rat model assessed as after discharge time at 100 mg/kg, ip administered as single dose measured after 45 mins. Type of data set: functional. The method, boiled down: as §4
Data set [11] is described as follows: Neurotoxicity in Sprague-Dawley rat at 50 mg/kg, ip administered as single dose measured after 0.25 hrs by rotarod test. Type of data set: toxicity, organism-based. Conditions: in vivo. The method, boiled down: as §3
In data set [12] the test system is Mus musculus. Nature of the data set: Anticonvulsant activity in ip dosed CF-1 mouse model of maximal electroshock-induced seizure assessed as time required for suppression of tonic hind limb extension. The class given is functional. A general note: In the maximal electroshock model the usual endpoint is tonic extension of the hind limbs.

The source made the active and inactive calls.

In general, TD50 refers to the 50% point of the dose-response relation for the toxic effect studied. Low readings indicate harm at a small dose, high ones harm only at a large dose. For the compound `Cc1cccc(C)c1OCC(=O)N[C@H](C)CO`, the outcome in the data set on Mus musculus [1] and with Mus musculus [2] was inactive. In addition, the Activity result is on record as “Non-Toxic” in data set [3], “Toxic” in [5] and “Non-Toxic” in data set [11]. This compound also had a TD50 in [4] of 140 mg/kg. The Time in the data set with Rattus norvegicus [6] was found to be 72 s; with Rattus norvegicus [7], 73 s; in the data set with Rattus norvegicus [8], 77 s; in the data set on Rattus norvegicus [9], 72 s; in the data set on Rattus norvegicus [10] it was 86 s; in the data set on Mus musculus [12], 0.25 h.
